Measured values from ChEMBL document CHEMBL1132592, “Synthesis of novel 2-benzothiopyran and 3-benzothiepin derivatives and their stimulatory effect on bone formation” (J Med Chem, 1999).

Columns and labels:
[1] = target: T1, Alkaline phosphatase, tissue-nonspecific isozyme (Rattus norvegicus) (UniProt P08289); assay: Effect of 10E-5 M compound on alkaline phosphatase activity in culture of rat bone marrow stromal cells; type: tissue-based
T1 sequence (whole entry): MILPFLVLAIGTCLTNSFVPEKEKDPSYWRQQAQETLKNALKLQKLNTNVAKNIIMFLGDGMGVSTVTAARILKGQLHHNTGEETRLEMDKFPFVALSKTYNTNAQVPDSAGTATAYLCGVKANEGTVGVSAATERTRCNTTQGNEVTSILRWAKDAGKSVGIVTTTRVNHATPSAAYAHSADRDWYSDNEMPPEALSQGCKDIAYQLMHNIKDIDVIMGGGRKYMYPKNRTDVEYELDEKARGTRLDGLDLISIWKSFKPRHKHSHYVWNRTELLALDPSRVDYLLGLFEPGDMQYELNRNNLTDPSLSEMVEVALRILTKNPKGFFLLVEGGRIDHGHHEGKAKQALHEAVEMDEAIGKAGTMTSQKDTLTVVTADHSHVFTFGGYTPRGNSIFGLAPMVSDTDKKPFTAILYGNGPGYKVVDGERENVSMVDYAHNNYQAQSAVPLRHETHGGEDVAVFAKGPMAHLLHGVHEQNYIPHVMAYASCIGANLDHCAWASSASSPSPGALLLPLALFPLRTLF
How it was run: (§1)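 Femoral marrow stromal cells from 7-week-old male Sprague-Dawley rats. Primary culture 1 week in α-MEM (10 mM HEPES pH 7.0, 15% FBS, 2 mM glutamine, 50 μg/mL ascorbate, 10 mM β-glycerophosphate, 10^-7 M dexamethasone), 37 °C, 5% CO2. Subcultured at 4 × 10^4 cells/well; compound (10 mM stock in EtOH-DMSO 1:1 or DMF) from day 1 to day 10-14, medium changed every other day. Lysate ALP (Lowry method) in nmol/min/well; mean ± SE, n = 5–10.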

[2] = target: T2, Alkaline phosphatase, tissue-nonspecific isozyme (Mus musculus) (UniProt P09242); assay: Alkaline phosphatase stimulatory activity of 10E-5 M compound in culture of MC3T3-E1 in absence of BMP
T2 sequence (whole entry): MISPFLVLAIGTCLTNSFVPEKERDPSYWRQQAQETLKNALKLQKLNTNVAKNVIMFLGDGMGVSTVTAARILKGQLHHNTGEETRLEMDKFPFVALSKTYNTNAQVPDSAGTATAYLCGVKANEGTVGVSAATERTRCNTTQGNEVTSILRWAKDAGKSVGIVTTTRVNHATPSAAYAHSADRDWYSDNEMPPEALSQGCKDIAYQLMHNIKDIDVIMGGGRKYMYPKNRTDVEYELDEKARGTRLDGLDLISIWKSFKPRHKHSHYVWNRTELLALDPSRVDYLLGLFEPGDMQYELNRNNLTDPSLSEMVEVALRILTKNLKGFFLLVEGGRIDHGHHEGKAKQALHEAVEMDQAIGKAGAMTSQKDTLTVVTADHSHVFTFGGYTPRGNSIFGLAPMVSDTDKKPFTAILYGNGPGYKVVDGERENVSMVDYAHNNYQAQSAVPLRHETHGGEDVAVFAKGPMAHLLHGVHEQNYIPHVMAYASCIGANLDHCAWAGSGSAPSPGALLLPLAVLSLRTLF
How it was run: (§2)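 Mouse osteoblastic MC3T3-E1 cells, 3000 cells/well, grown 3 days in α-MEM with 10% FBS, then switched to α-MEM with 1% FBS plus compound, with or without recombinant Xenopus BMP-4/7 heterodimer (3 ng/mL), for 3 more days. ALP in lysate supernatant read as absorbance at 405 nm; mean ± SE, n = 6; Dunnett's test vs matching control.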

[3] = target: T2, Alkaline phosphatase, tissue-nonspecific isozyme (Mus musculus); assay: Alkaline phosphatase stimulatory activity of 10E-5 M compound in culture of MC3T3-E1 in presence of 3 ng/mL of BMP; how it was run: as §2
[4] = target: T1, Alkaline phosphatase, tissue-nonspecific isozyme (Rattus norvegicus); assay: Effect of 10E-7 M compound on alkaline phosphatase activity compared to control in culture of rat bone marrow stromal cells
How it was run: (§3)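 Rat femoral marrow stromal cells subcultured at 4 × 10^4 cells/well in α-MEM with 15% FBS, ascorbate, 10 mM β-glycerophosphate and 10^-7 M dexamethasone. Compound added day 1 to day 10-14, medium refreshed every other day. Lysate ALP (Lowry method) given as fold of control; n = 5–10; Student's t-test.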

[5] = target: T1, Alkaline phosphatase, tissue-nonspecific isozyme (Rattus norvegicus); assay: Effect of 10E-6 M compound on alkaline phosphatase activity in culture of rat bone marrow stromal cells; how it was run: as §1
[6] = target: T2, Alkaline phosphatase, tissue-nonspecific isozyme (Mus musculus); assay: Alkaline phosphatase stimulatory activity of 10E-6 M compound in culture of MC3T3-E1 in presence of 3 ng/mL of BMP; how it was run: as §2
[7] = target: T1, Alkaline phosphatase, tissue-nonspecific isozyme (Rattus norvegicus); assay: Effect of 10E-7 M compound on alkaline phosphatase activity in culture of rat bone marrow stromal cells; how it was run: as §1
[8] = target: T2, Alkaline phosphatase, tissue-nonspecific isozyme (Mus musculus); assay: Alkaline phosphatase stimulatory activity of 10E-6 M compound in culture of MC3T3-E1 in absence of BMP; how it was run: as §2
[9] = target: T1, Alkaline phosphatase, tissue-nonspecific isozyme (Rattus norvegicus); assay: Effect on alkaline phosphatase activity compared to control in culture of rat bone marrow stromal cells, 10E-5 M concentration; type: tissue-based; how it was run: as §3

CCOP(=O)(Cc1ccc(NC(=O)[C@@H]2Cc3cc(OC)c(OC)cc3C(=O)CS2)cc1)OCC
ALP activity [1]: 770
ALP activity [2]: 0.12
ALP activity [3]: 0.131

CCOP(=O)(Cc1ccc(NC(=O)C2Cc3cc(OC)c(OC)cc3C(=O)CS2)cc1)OCC (racemic)
ALP activity [1]: 1910
ALP activity [2]: 0.143
ALP activity [3]: 0.169

CCOP(=O)(OCC)c1ccc(NC(=O)C2SCC(=O)c3cc(C4CCCCC4)ccc32)cc1 (stereo not drawn)
ALP activity [4]: 1.6

CCCOP(=O)(OCCC)c1ccc(NC(=O)C2SCC(=O)c3cc(C4CCCCC4)ccc32)cc1 (stereo not drawn)
ALP activity [4]: 1.5

CCOP(=O)(Cc1ccc(NC(=O)[C@H]2Cc3cc4c(cc3C(=O)[C@H](C)S2)OCO4)cc1)OCC
ALP activity [5]: 682
ALP activity [6]: 0.191
ALP activity [7]: 192
ALP activity [8]: 0.154
ALP activity [1]: 1640
ALP activity [2]: 0.195
ALP activity [3]: 0.284
ALP activity [9]: 5.5

CC(C)OP(=O)(Cc1ccc(NC(=O)C2SCC(=O)c3cc(C4CCCCC4)ccc32)cc1)OC(C)C (stereo not drawn)
ALP activity [4]: 2

COP(=O)(OC)c1ccc(NC(=O)C2SCC(=O)c3cc(C4CCCCC4)ccc32)cc1 (stereo not drawn)
ALP activity [4]: 1.5

CCOP(=O)(Cc1ccc(NC(=O)C2Cc3cc4c(cc3C(=O)C(C)S2)OCO4)cc1)OCC (racemic)
ALP activity [5]: 411
ALP activity [6]: 0.162
ALP activity [7]: 185
ALP activity [8]: 0.133
ALP activity [1]: 1210
ALP activity [2]: 0.178
ALP activity [3]: 0.221

COP(=O)(Cc1ccc(NC(=O)C2SCC(=O)c3cc(C4CCCCC4)ccc32)cc1)OC (stereo not drawn)
ALP activity [4]: 1.7

CCOP(=O)(CCc1ccc(NC(=O)C2SCC(=O)c3cc(C4CCCCC4)ccc32)cc1)OCC (stereo not drawn)
ALP activity [4]: 1.5

CCCCOP(=O)(Cc1ccc(NC(=O)C2SCC(=O)c3cc(C4CCCCC4)ccc32)cc1)OCCCC (stereo not drawn)
ALP activity [4]: 1.7

CCOP(=O)(Cc1ccc(NC(=O)[C@H]2Cc3cc(OC)c(OC)cc3C(=O)CS2)cc1)OCC
ALP activity [2]: 0.164
ALP activity [3]: 0.199

C[C@@H]1S[C@@H](C(=O)Nc2nc(-c3ccccc3)cs2)c2cc3c(cc2C1=O)OCO3
ALP activity [9]: 1.3

CCOP(=O)(Cc1ccc(NC(=O)[C@H]2Cc3ccc(C)cc3C(=O)[C@H](C)S2)cc1)OCC
ALP activity [9]: 1.7

CCOP(=O)(Cc1ccccc1NC(=O)[C@H]1Cc2cc3c(cc2C(=O)[C@H](C)S1)OCO3)OCC
ALP activity [9]: 1.1

CCOP(=O)(Cc1ccc(NC(=O)[C@@H]2Cc3cc4c(cc3C(=O)[C@@H](C)S2)OCO4)cc1)OCC
ALP activity [5]: 160
ALP activity [7]: 166
ALP activity [1]: 566
ALP activity [2]: 0.115
ALP activity [3]: 0.131

CCOP(=O)(Cc1ccccc1NC(=O)C1SCC(=O)c2cc(C3CCCCC3)ccc21)OCC (stereo not drawn)
ALP activity [4]: 1.5

CCOP(=O)(Cc1ccc(NC(=O)[C@@H]2SCC(=O)c3cc(-c4ccc(Cl)cc4)ccc32)cc1)OCC
ALP activity [9]: 1.7

CCOP(=O)(OCC)c1ccc(NC(=O)[C@@H]2SCC(=O)c3cc(C)c(C)cc32)cc1
ALP activity [9]: 1.5

CCOP(=O)(Cc1ccc(NC(=O)[C@H]2Cc3cc(OC)c(OC)cc3C(=O)[C@H](C)S2)cc1)OCC
ALP activity [9]: 2.3

CCOP(=O)(Cc1ccc(NC(=O)[C@H]2Cc3ccccc3C(=O)CS2)cc1)OCC
ALP activity [9]: 1.5
